In ChEMBL document CHEMBL4732226, “Discovery of a potent G-protein-coupled receptor 119 agonist for the treatment of type 2 diabetes” (Bioorg Med Chem, 2021):
The source made the active and inactive calls. The calls are words filed in the database; no cut-off is given here.

Tests used:
[1] = Toxicity in male Wistar rat assessed as globulin level at 100 mg/kg, po after 28 days (reference value: 2.62 +/- 0.12 g/dl); assay type: organism-based; conditions: in vivo, 672 h, time 28 day
[2] = Toxicity in male Wistar rat assessed as ratio of liver to body weight at 400 mg/kg, po after 28 days (reference value: 3.142 +/- 0.231); assay type: organism-based; conditions: in vivo, 672 h, time 28 day
[3] = Toxicity in male Wistar rat assessed as ratio of thymus to body weight at 200 mg/kg, po after 28 days (reference value: 0.148 +/- 0.023); assay type: organism-based; conditions: in vivo, 672 h, time 28 day
[4] = Toxicity in male Wistar rat assessed as ratio of spleen to body weight at 100 mg/kg, po after 28 days (reference value: 0.206 +/- 0.026); assay type: organism-based; conditions: in vivo, 672 h, time 28 day
[5] = Half life in Beagle dog at 10 mg/kg, po up to 24 hrs; assay type: ADME, organism-based, Canis lupus familiaris; conditions: in vivo
Procedure, shortened: (§1)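 Single oral dose at 10 mg/kg given to male Wistar rats and to Beagle dogs; bioavailability also determined in both species.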

[6] = Toxicity in female Wistar rat assessed as ophthalmic examination at 400 mg/kg, po after 28 days; assay type: organism-based; conditions: in vivo, 672 h, time 28 day
Procedure, shortened: (§2)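 Repeated-dose oral toxicity by gavage in Wistar rats, 10 males and 10 females per group, given 100, 200 or 400 mg/kg once daily for 28 days. Endpoints were clinical signs, mortality, neurobehaviour, food intake, ophthalmic examination and body weight. Animals were sacrificed on day 29 for blood biochemistry, organ-to-body weight ratios and histopathology.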

[7] = test system: Rattus norvegicus; test: Antidiabetic activity in Sprague-Dawley rat assessed as reduction in HFD-induced body weigh gain at 25 to 50 mg/kg/day, po for 28 days; assay type: functional, organism-based; conditions: dose 25-50 mg/kg/day, time 28.0 day
Procedure, shortened: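 Male SD rats were fed high-fat diet for 12 weeks, with a normal-chow group alongside, then split into 4 treatment groups. Oral dosing at 25 or 50 mg/kg/day for 28 days in PG450/Tween 80/0.1% Na-CMC (5:5:90). Body weight recorded daily.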

[8] = Toxicity in female Wistar rat assessed as ratio of adrenals to body weight at 400 mg/kg, po after 28 days (reference value: 0.045 +/- 0.007); assay type: organism-based; conditions: in vivo, 672 h, time 28 day
[9] = Toxicity in male Wistar rat assessed as ratio of liver to body weight at 100 mg/kg, po after 28 days (reference value: 3.142 +/- 0.231); assay type: organism-based; conditions: in vivo, 672 h, time 28 day
[10] = Toxicity in male Wistar rat assessed as AST level at 100 mg/kg, po after 28 days (reference value: 119.4 +/- 9.3 U/L); assay type: organism-based; conditions: in vivo, 672 h, time 28 day
[11] = Cmax in Wistar rat at 10 mg/kg, po up to 24 hrs; assay type: ADME, organism-based; design: route oral, dose 10 mg/kg, time <=24; conditions: in vivo; procedure, shortened: as §1
[12] = Toxicity in female Wistar rat assessed as globulin level at 400 mg/kg, po after 28 days (reference value: 2.44 +/- 0.18 g/dl); assay type: organism-based; conditions: in vivo, 672 h, time 28 day
[13] = Toxicity in male Wistar rat assessed as ratio of testes to body weight at 400 mg/kg, po after 28 days (reference value: 1.248 +/- 0.073); assay type: organism-based; conditions: in vivo, 672 h, time 28 day
[14] = test system: Mus musculus; test: Antidiabetic activity in glucose-stimulated db/db mouse assessed as increase in glucose dependent insulin secretion at 50 mg/kg, po after 10 to 30 mins; assay type: functional, organism-based; conditions: time 10-30 min
[15] = Toxicity in male Wistar rat assessed as ratio of kidney to body weight at 100 mg/kg, po after 28 days (reference value: 0.787 +/- 0.078); assay type: organism-based; conditions: in vivo, 672 h, time 28 day
[16] = Half life in Wistar rat at 10 mg/kg, po up to 24 hrs; assay type: ADME, organism-based; conditions: in vivo; procedure, shortened: as §1
[17] = Toxicity in female Wistar rat assessed as ratio of thymus to body weight at 100 mg/kg, po after 28 days (reference value: 0.260 +/- 0.025); assay type: organism-based; conditions: in vivo, 672 h, time 28 day
[18] = Toxicity in female Wistar rat assessed as neurobehavioral changes at 400 mg/kg, po after 28 days; assay type: organism-based; conditions: in vivo, 672 h, time 28 day; procedure, shortened: as §2
[19] = Toxicity in female Wistar rat assessed as ALT level at 400 mg/kg, po after 28 days (reference value: 21.28 +/- 2.31 U/L); assay type: organism-based; conditions: in vivo, 672 h, time 28 day
[20] = Toxicity in female Wistar rat assessed as ratio of uterus to body weight at 100 mg/kg, po after 28 days (reference value: 0.335 +/- 0.108); assay type: organism-based; conditions: in vivo, 672 h, time 28 day
[21] = Toxicity in female Wistar rat assessed as ratio of liver to body weight at 400 mg/kg, po after 28 days (reference value: 3.219 +/- 0.221); assay type: organism-based; conditions: in vivo, 672 h, time 28 day
[22] = Cmax in Beagle dog at 10 mg/kg, po up to 24 hrs; assay type: ADME, organism-based, Canis lupus familiaris; design: route oral, dose 10 mg/kg, time <=24; conditions: in vivo; procedure, shortened: as §1
[23] = Toxicity in male Wistar rat assessed as ratio of adrenals to body weight at 200 mg/kg, po after 28 days (reference value: 0.020 +/- 0.003); assay type: organism-based; conditions: in vivo, 672 h, time 28 day
[24] = Toxicity in male Wistar rat assessed as ALP level at 200 mg/kg, po after 28 days (reference value: 174.77 +/- 25.42 U/L); assay type: organism-based; conditions: in vivo, 672 h, time 28 day
[25] = Toxicity in male Wistar rat assessed as ratio of epididymides to body weight at 200 mg/kg, po after 28 days (reference value: 0.361 +/- 0.028); assay type: organism-based; conditions: in vivo, 672 h, time 28 day
[26] = Toxicity in male Wistar rat assessed as urea level at 100 mg/kg, po after 28 days (reference value: 58.14 +/- 9.13 mg/dl); assay type: organism-based; conditions: in vivo, 672 h, time 28 day
[27] = molecular target: T1, Glucose-dependent insulinotropic receptor (Homo sapiens) (UniProt Q8TDV5); test: Agonist activity at human GPR119 stably transfected in CHO-K1 cells assessed as increase in cAMP stimulation after 1 hr by enzyme immunoassay relative to AR231453; assay type: functional, cell-based; conditions: filed as agonist
T1 sequence (whole entry): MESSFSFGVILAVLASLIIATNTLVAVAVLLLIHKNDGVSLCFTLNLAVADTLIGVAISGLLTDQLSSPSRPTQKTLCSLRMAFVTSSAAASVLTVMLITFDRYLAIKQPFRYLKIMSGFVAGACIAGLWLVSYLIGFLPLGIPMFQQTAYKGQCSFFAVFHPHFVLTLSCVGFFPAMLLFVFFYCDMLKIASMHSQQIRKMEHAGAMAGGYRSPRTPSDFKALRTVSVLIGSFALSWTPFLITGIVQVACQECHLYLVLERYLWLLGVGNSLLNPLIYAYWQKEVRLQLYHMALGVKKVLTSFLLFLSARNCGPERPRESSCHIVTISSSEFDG

[28] = Toxicity in male Wistar rat assessed as ratio of testes to body weight at 100 mg/kg, po after 28 days (reference value: 1.248 +/- 0.073); assay type: organism-based; conditions: in vivo, 672 h, time 28 day
[29] = Toxicity in male Wistar rat assessed as creatinine level at 100 mg/kg, po after 28 days (reference value: 0.61 +/- 0.04 mg/dl); assay type: organism-based; conditions: in vivo, 672 h, time 28 day
[30] = Toxicity in male Wistar rat assessed as ratio of epididymides to body weight at 100 mg/kg, po after 28 days (reference value: 0.361 +/- 0.028); assay type: organism-based; conditions: in vivo, 672 h, time 28 day
[31] = Toxicity in female Wistar rat assessed as reduction in body weight at 100 to 400 mg/kg, po after 28 days; assay type: organism-based; conditions: in vivo, 672 h, dose 100-400 mg/kg, time 28 day; procedure, shortened: as §2

SMILES: Cc1c(Oc2cccc(/C=C3\SC(=O)NC3=O)c2)ncnc1OC1CCN(C(=O)OC(C)(C)C)CC1
- Activity [1]: 2.5 g/dL
- Ratio [2]: 3.22
- Ratio [3]: 0.175
- Ratio [4]: 0.222
- half-life [5]: 19.3 h
- Activity [6]: Non-Toxic
- Activity [7]: inactive
- Ratio [8]: 0.042
- Ratio [9]: 3.237
- Activity [10]: 114.13 U/L
- Cmax [11]: 256 ng/mL
- Activity [12]: 2.42 g/dL
- Ratio [13]: 1.23
- Activity [14]: Active
- Ratio [15]: 0.831
- half-life [16]: 12.3 h
- Ratio [17]: 0.241
- Activity [18]: Non-Toxic
- Activity [19]: 23.3 U/L
- Ratio [20]: 0.345
- Ratio [21]: 3.172
- Cmax [22]: 1050 ng/mL
- Ratio [23]: 0.023
- Activity [24]: 164.68 U/L
- Ratio [25]: 0.406
- Activity [26]: 55.36 mg/dL
- Emax [27]: 160%
- Ratio [28]: 1.228
- Activity [29]: 0.57 mg/dL
- Ratio [30]: 0.371
- Activity [31]: Non-Toxic
